Here are results for four compounds from PMC4015637 (Anticancer research, 2014).

Each structure is given as a SMILES string. Read-outs that look alike come from different tables or passages of the source.

The test system of series [1] is mice or rats. The note with it: cited from earlier work.
In series [2] the test system is male C57/BL6 mice. Briefly: In vivo toxicity study. Particulars: for calcification in organs / histopathological analysis of the major organs (liver, heart, kidney) / toxicity in vivo (clinical pathology chemistry profile, complete blood count): 60 μg/kg i.p., three weeks.
Series [3] in a line: In vitro metabolic stability in human liver microsomes. In kind it is in vitro ADME. Particulars: 0.5 μM compound, 1 mg/ml microsomal protein, NADPH, 37°C, n=3, mean±S.D. The procedure, abridged: (§1)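 Pooled liver microsomes (1 mg/ml protein) with 0.5 μM test compound, added from acetonitrile stock, in 0.2 M phosphate pH 7.4 with NADPH-regenerating system (1.3 mM NADP+, 3.3 mM glucose-6-phosphate, 0.4 U/ml G6P dehydrogenase), shaken at 37°C. Samples at 5–120 min quenched in acetonitrile with deuterated internal standard, centrifuged, and analysed by LC-MS/MS for % remaining. Half-life reported; n=3, mean±S.D.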

In series [4] the target is T1, human CYP27A1 (Homo sapiens, UniProt Q02318).
T1 sequence (Q02318 34-531): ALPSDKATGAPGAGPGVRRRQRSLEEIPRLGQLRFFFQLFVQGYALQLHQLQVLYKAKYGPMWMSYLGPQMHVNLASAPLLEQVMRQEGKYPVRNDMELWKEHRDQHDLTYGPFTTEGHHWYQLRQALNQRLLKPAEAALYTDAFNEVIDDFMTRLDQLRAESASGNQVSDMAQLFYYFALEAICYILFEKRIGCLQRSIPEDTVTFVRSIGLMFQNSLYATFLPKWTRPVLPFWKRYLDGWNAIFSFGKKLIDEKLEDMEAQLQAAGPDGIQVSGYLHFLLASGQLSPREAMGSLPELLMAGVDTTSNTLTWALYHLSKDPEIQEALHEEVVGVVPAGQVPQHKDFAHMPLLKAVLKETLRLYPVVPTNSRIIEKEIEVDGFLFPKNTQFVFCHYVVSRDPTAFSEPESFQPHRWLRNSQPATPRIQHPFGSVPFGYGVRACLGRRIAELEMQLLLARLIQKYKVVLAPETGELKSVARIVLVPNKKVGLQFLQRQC
Briefly: Metabolism by purified recombinant CYP27A1 in reconstituted system. In kind it is in vitro ADME. The note with it: 50 μM substrate in 0.45% cyclodextrin, 1 μM human CYP27A1, 1 h incubation. The procedure, abridged: (§2)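 Reconstituted system: adrenodoxin (15 μM), adrenodoxin reductase (4 μM), purified recombinant human CYP11A1 or CYP27A1 (1 μM). Substrate at 50 μM final, solubilised in 0.45% 2-hydroxypropyl-β-cyclodextrin. Incubation 1 h, extended for some analogs to 2 h (CYP11A1) or 3 h (CYP27A1). Products extracted with dichloromethane and resolved by reverse-phase HPLC. Read-outs are % substrate conversion and number of products.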

The target in series [5] is T2, rat CYP24A1 (Rattus norvegicus, UniProt Q09128).
T2 sequence (Q09128 36-514): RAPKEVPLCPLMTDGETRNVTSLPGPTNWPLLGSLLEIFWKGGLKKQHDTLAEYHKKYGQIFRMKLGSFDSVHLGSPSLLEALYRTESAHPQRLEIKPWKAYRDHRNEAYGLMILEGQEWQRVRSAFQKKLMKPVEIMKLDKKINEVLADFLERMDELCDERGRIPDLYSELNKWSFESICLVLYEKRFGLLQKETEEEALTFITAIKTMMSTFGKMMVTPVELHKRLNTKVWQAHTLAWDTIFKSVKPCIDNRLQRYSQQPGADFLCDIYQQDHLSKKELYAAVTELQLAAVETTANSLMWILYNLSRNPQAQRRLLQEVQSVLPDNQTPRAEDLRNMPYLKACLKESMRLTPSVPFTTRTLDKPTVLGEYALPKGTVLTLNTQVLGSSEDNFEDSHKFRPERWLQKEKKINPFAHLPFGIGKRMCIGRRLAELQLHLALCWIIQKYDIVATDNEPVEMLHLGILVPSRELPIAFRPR
The experiment in a line: Metabolism by purified recombinant CYP24A1 in reconstituted system. The note with it: phospholipid vesicles, 0.025 mol secosteroid/mol phospholipid, 1 μM rat CYP24A1, 1 h. In kind it is in vitro ADME. In short, it runs like this:
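Reconstituted system: purified recombinant rat CYP24A1 (1 μM), adrenodoxin (15 μM) and adrenodoxin reductase (4 μM). Test compound incorporated into phospholipid vesicles at 0.025 mol secosteroid/mol phospholipid. Incubated 1 h. Products extracted with dichloromethane and resolved by reverse-phase HPLC. Result expressed as percentage conversion of substrate to products and number of products.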

The format of series [6] is in vitro ADME, human, rat, mouse, monkey, dog.
Series [7] can be described thus: In vitro metabolic stability in rat liver microsomes. In kind it is in vitro ADME. Particulars: 0.5 μM compound, 1 mg/ml microsomal protein, NADPH, 37°C, n=3, mean±S.D. In short, it runs like this: as §1
The nature of series [8]: In vitro metabolic stability in monkey liver microsomes. In kind it is in vitro ADME. The note with it: 0.5 μM compound, 1 mg/ml microsomal protein, NADPH, 37°C, n=3, mean±S.D. The procedure, abridged:
as §1
(In general: Liver microsomes are vesicles of endoplasmic reticulum, rich in cytochrome P450 enzymes.)

Series [9] can be described thus: In vitro metabolic stability in dog liver microsomes. The class given is in vitro ADME. The note with it: 0.5 μM compound, 1 mg/ml microsomal protein, NADPH, 37°C, n=3, mean±S.D. The procedure, abridged:
as §1

The nature of series [10]: In vitro metabolic stability in mouse liver microsomes. The class given is in vitro ADME. Particulars: 0.5 μM compound, 1 mg/ml microsomal protein, NADPH, 37°C, n=3, mean±S.D. The procedure, abridged: as §1
Series [11] deals with mice. The note with it: up to 30 μg/kg for three weeks; cited from earlier work.
Series [12] deals with T3, human CYP11A1 (Homo sapiens, UniProt P05108).
T3 sequence (P05108 40-521): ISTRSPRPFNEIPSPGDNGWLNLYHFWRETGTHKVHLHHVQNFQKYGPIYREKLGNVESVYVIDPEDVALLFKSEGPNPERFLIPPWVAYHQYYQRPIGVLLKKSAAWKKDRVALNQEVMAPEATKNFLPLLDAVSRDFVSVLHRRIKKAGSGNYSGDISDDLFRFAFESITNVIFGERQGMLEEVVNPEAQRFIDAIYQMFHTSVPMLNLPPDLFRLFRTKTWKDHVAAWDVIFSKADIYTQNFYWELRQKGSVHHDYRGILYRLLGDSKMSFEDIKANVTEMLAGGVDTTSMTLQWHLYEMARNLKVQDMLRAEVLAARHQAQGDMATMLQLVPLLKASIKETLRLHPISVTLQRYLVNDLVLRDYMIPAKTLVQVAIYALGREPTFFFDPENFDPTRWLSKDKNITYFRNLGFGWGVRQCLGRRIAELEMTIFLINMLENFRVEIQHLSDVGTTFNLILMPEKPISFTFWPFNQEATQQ
Briefly: Metabolism by purified recombinant CYP11A1 in reconstituted system. The note with it: 50 μM substrate in 0.45% cyclodextrin, 1 μM human CYP11A1, 1 h incubation. The class given is in vitro ADME. The procedure, abridged:
as §2

Series [13] has as its system rats. Particulars: 3 μg/kg for seven consecutive days; cited from earlier work.
[14] abbreviates: 60 μg/kg i.p. once daily for three weeks.

On to `C=C1/C(=C\C=C2/CCC[C@]3(C)[C@@H]([C@H](C)CCCC(C)(C)O)CC[C@@H]23)C[C@@H](O)C[C@@H]1O` [1,25(OH)2D3, 1,25-dihydroxy vitamin D3, reference compound], for which the “dose reported to generate hypercalcemia” value in series [1] (mice (ref 37) or rats (ref 20)) was ≥ 1 µg/kg. The same compound registered a body weight in series [2] (2 μg/kg i.p. once daily for three weeks) of 21 ± 1 g. Besides, the serum calcium in series [2] (2 μg/kg i.p. once daily for three weeks, positive control) worked out at 14.6 ± 0.48 mg/dL.

`C=C1CC[C@H](O)C/C1=C/C=C1\CCC[C@@]2(C)C1CC[C@@H]2[C@@](C)(O)CCCC(C)C` (stereo partly drawn) [20R(OH)D3, 20R-hydroxyvitamin D3]: the “half-life in liver microsomes, Human” value in series [3] was determined as 34 ± 2 min. For the same compound, in [4], the “CYP27A1 % conversion of substrate to products” value was found to be 90% and the “CYP27A1 No. of different products (at least 2% of total secosteroids)” value came to 3. Moreover, the “CYP24A1 No. of different products (at least 2% of total secosteroids)” value in series [5] is 4. The “half-life in liver microsomes, average of five different species” value in series [6] came out at 30 min. Moreover, in [7], the “half-life in liver microsomes, Rat” value was found to be 19 ± 3 min. Besides, the “half-life in liver microsomes, Monkey” value in series [8] was found to be 15 ± 1 min. In addition, the “half-life in liver microsomes, Dog” value in series [9] is 21 ± 2 min. In series [2] (setting [14]), the body weight is 25 ± 1 g and the serum calcium was found to be 8.6 ± 0.77 mg/dL. Besides, in series [2], the calcification in organs result is “Calcification was not present”; the “histopathological analysis of the major organs (liver, heart, kidney)” value was “unremarkable histology”; the “toxicity in vivo (clinical pathology chemistry profile, complete blood count)” value is listed as “did not show toxicity”. For the same compound, the “half-life in liver microsomes, Mouse” value in [10] was found to be 25 ± 1 min.

For `C=C1CC[C@H](O)C/C1=C/C=C1\CCC[C@@]2(C)[C@H]1CC[C@@H]2[C@@](C)(O)CCCC(C)C` [20S(OH)D3, 20S-hydroxyvitamin D3], in series [11], the “effect on systemic calcium levels” value was “no effect on systemic calcium levels”. For the same compound, the “half-life in liver microsomes, Human” value in series [3] came out at 60 ± 4 min. In [12], the “CYP11A1 % conversion of substrate to products” value was 21% and the “CYP11A1 No. of different products (at least 2% of total secosteroids)” value was 3. Further, the “CYP27A1 No. of different products (at least 2% of total secosteroids)” value in [4] was determined as 3. Also, the “CYP24A1 No. of different products (at least 2% of total secosteroids)” value in series [5] was 3. Also, the “effect on systemic calcium levels” value in series [13] is reported as “no effect on systemic calcium levels”. Besides, the “half-life in liver microsomes, average of five different species” value in [6] is given as 50 min. Also, in series [7], the “half-life in liver microsomes, Rat” value was determined as 43 ± 1 min. Further, the “half-life in liver microsomes, Monkey” value in series [8] is 37 ± 1 min. The “half-life in liver microsomes, Dog” value in [9] was 47 ± 1 min. Moreover, in series [2] (setting [14]), the body weight turned out to be 25 ± 1 g and the serum calcium amounted to 8.8 ± 0.66 mg/dL. For the same compound, in [2], the calcification in organs result was “Calcification was not present”; the “histopathological analysis of the major organs (liver, heart, kidney)” value was “six out of the seven mice treated with 20S(OH)D3 show unremarkable histology”; the “toxicity in vivo (clinical pathology chemistry profile, complete blood count)” value is reported as “did not show toxicity”. For the same compound, in series [2] (i.p. once daily for three weeks, stated as probable), the “highest possible dose that does not cause noticeable cytotoxic effects” value came out at 60 µg/kg. The “half-life in liver microsomes, Mouse” value in series [10] amounted to 42 ± 2 min.

On to `C=C1CC[C@H](O)C/C1=C/C=C1\CCC[C@]2(C)[C@@H]([C@H](C)CCCC(C)(C)O)CC[C@@H]12` [25(OH)D3, 25-hydroxyD3], for which the “dose reported to generate hypercalcemia” value in series [1] (in vivo) is ≥ 1 µg/kg.
